Activity calls are given as the source filed them. No cut-off for these calls is given here.
Tests used:
[1] = target: Aurora kinase B (Homo sapiens, UniProt Q96GD4); assay: Inhibition of Aurora B (unknown origin) using FAM-labelled peptide as substrate pretreated for 10 mins followed by substrate addition and measured after 60 mins by fluorescence assay
In short: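 Kinase IC50 values are the mean of at least two independent experiments; selectivity is the Aurora A/B ratio of these IC50s.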

[2] = species: Homo sapiens; assay: Selectivity ratio of IC50 for Aurora B (unknown origin) to IC50 for Aurora A (unknown origin)
[3] = test system: HeLa; assay: Antiproliferative activity against human HeLa cells after 48 hrs by CCK8 assay; format: functional, cell-based; conditions: Homo sapiens, HeLa, 48 h; read-out: IC50
[4] = test system: MOLT-4; assay: Antiproliferative activity against human MOLT4 cells after 48 hrs by CCK8 assay; format: functional, cell-based; conditions: Homo sapiens, MOLT-4, 48 h; read-out: IC50
[5] = test system: MDA-MB-231; assay: Antiproliferative activity against human MDA-MB-231 cells after 48 hrs by CCK8 assay; format: functional, cell-based; conditions: MDA-MB-231, 48 h
[6] = target: T1, Aurora kinase A (Homo sapiens) (UniProt O14965); assay: Inhibition of Aurora A phosphorylation at Thr288 residue in human 293T cells at 1 uM after 24 hrs by western blot analysis; format: cell-based
T1 sequence (whole entry): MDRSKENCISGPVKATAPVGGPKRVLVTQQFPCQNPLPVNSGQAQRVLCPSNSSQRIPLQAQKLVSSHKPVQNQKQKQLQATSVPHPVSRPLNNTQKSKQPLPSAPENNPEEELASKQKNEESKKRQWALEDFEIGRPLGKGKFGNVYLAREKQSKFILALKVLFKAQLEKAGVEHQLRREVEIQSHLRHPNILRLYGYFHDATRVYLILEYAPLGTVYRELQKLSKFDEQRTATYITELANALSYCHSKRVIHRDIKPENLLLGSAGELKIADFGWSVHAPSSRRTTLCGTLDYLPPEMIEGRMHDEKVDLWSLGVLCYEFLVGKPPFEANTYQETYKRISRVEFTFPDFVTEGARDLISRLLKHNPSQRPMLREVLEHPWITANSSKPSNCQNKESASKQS
In short: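 293T cells treated 24 h with increasing doses or 0.1% DMSO control; lysates probed by Western blot for p-Aurora A (Thr288) and p-histone H3 (Ser10), with GAPDH as loading control.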

[7] = test system: MDA-MB-231; assay: Induction of morphological changes in human MDA-MB-231 cells assessed as monopolar/multipolar spindle formation at 1 uM by DAPI staining based microscopic analysis; format: functional, cell-based
In short: (§1)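 MDA-MB-231 cells incubated 24 h with 1 µM compound or 0.1% DMSO; immunofluorescence imaging of centrosomes, spindles and nuclei at ×1000 to score spindle polarity and chromosome alignment at the metaphase plate.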

[8] = test system: MDA-MB-231; assay: Induction of morphological changes in human MDA-MB-231 cells assessed as defects in chromosomal alignment at 1 uM by DAPI staining based microscopic analysis; format: functional, cell-based; in short: as §1
[9] = test system: MDA-MB-231; assay: Antitumor activity against human MDA-MB-231 cells xenografted in BALB/c athymic nude mouse assessed as reduction in tumor size at 30 mg/kg, ig administered every 2 days for 18 days; format: functional, organism-based
In short: (§2)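 Nude mice with established MDA-MB-231 xenografts dosed intragastrically every 2 days for 18 days; vehicle control group; n=4 per group. Tumor volume estimated over time and compared by two-way repeated-measures ANOVA; dissected tumors weighed at end. Data as mean ±SD.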

[10] = test system: MDA-MB-231; assay: Antitumor activity against human MDA-MB-231 cells xenografted in BALB/c athymic nude mouse assessed as tumor growth inhibition at 30 mg/kg, ig administered every 2 days for 18 days relative to control; format: functional; conditions: MDA-MB-231, po, read-out: TGI; in short: as §2
[11] = test system: Mus musculus; assay: Toxicity in BALB/c athymic nude mouse xenografted with human MDA-MB-231 cells assessed as effect on liver weight at 30 mg/kg, ig administered every 2 days for 18 days measured post last dose; format: organism-based; conditions: in vivo, po
In short: (§3)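 Xenograft-bearing nude mice dosed intragastrically every 2 days for 18 days; body weight tracked throughout. After treatment ended, liver, lung, kidney and spleen weighed in untreated, vehicle and dosed groups; unpaired two-tailed t-test; mean ±SD, n=4.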

[12] = test system: Mus musculus; assay: Toxicity in BALB/c athymic nude mouse xenografted with human MDA-MB-231 cells assessed as effect on spleen weight at 30 mg/kg, ig administered every 2 days for 18 days measured post last dose; format: organism-based; conditions: in vivo, po; in short: as §3
[13] = test system: Mus musculus; assay: Toxicity in BALB/c athymic nude mouse xenografted with human MDA-MB-231 cells assessed as effect on HGB level at 30 mg/kg, ig administered every 2 days for 18 days measured post last dose; format: organism-based; conditions: in vivo, po
In short: (§4)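 After the 18-day intragastric course (every 2 days), blood cell counts taken from untreated, vehicle and dosed mice; groups compared by unpaired two-tailed t-test; mean ±SD, n=4.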

[14] = test system: Mus musculus; assay: Toxicity in BALB/c athymic nude mouse xenografted with human MDA-MB-231 cells assessed as effect on RDW-CV level at 30 mg/kg, ig administered every 2 days for 18 days measured post last dose; format: organism-based; conditions: in vivo, po; in short: as §4
[15] = test system: Mus musculus; assay: Toxicity in BALB/c athymic nude mouse xenografted with human MDA-MB-231 cells assessed as effect on MCV level at 30 mg/kg, ig administered every 2 days for 18 days measured post last dose; format: organism-based; conditions: in vivo, po; in short: as §4

Chain of Aurora kinase B (Q96GD4 whole entry): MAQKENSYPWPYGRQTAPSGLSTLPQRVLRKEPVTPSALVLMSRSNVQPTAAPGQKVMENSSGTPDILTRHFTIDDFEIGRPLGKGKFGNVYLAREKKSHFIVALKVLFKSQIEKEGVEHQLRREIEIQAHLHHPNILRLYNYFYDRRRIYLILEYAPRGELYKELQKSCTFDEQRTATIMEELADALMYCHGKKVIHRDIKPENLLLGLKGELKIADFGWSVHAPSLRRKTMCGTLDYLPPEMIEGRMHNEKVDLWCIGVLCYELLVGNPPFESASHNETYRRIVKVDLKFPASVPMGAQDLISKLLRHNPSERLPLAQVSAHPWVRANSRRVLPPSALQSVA

IC50 [1]: 2.52 µM
Ratio IC50 [2]: 66
IC50 [3]: 0.45 µM
IC50 [4]: 0.821 µM
IC50 [5]: 1.19 µM
inhibition [6]: Active
Compound: CCOC(=O)C1CCN(c2ccc3c(Nc4cc(C)[nH]n4)nc(-c4ccccc4)nc3c2)CC1
Activity [7]: Active
Activity [8]: Active
Activity [9]: Active
inhibition in vivo at 30 mg/kg [10]: 45%
Activity [11]: Non-Toxic
Activity [12]: Non-Toxic
Activity [13]: Non-Toxic
Activity [14]: Non-Toxic
Activity [15]: Non-Toxic

Source: ChEMBL document CHEMBL4270643, “Structure-based drug design: Synthesis and biological evaluation of quinazolin-4-amine derivatives as selective Aurora A kinase inhibitors” (Eur J Med Chem, 2018)
